Measured values gathered from unrelated publications.
Lines come from different studies, so protocols differ.
Target: 3-phosphoinositide-dependent protein kinase 1 (PDPK1, Homo sapiens, UniProt O15530)
Residues used in one study (O15530 1-556): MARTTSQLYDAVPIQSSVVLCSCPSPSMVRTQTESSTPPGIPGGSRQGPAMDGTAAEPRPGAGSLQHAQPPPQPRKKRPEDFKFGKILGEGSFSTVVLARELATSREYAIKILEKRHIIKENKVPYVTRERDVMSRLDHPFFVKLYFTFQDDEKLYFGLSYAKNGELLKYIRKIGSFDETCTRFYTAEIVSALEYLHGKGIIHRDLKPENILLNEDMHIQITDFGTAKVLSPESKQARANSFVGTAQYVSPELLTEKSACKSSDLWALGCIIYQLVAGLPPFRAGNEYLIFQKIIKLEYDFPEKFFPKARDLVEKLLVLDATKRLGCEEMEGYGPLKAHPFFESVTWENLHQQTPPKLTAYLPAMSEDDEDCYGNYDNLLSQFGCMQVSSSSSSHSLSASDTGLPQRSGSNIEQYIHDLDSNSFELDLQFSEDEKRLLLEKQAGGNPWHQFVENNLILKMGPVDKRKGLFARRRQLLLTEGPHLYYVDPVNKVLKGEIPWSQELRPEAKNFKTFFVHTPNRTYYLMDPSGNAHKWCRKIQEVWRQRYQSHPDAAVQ

Compound	read-out	action	method	tested at	quantity	result
Cc1c(NC(=O)c2cc(C(N)=O)nc3cc(F)ccc23)c(C(F)(F)F)nn1Cc1ccc(C(C)(C)C)cc1	cell-free assay	–	competition with immobilised ligand	1 µM	remaining binding	94%
O=C(Nc1cnn(-c2csc(C(=O)NC3COC3)c2)c1)Nc1c(F)cccc1Cl	enzyme activity	inhibitor	–	5 µM	remaining activity	99.6%
CC(C)(C)C(=O)c1sc(NC2CCCCC2)nc1N	enzyme activity	inhibitor	–	10 µM	remaining activity	108%
O=C(N[C@H]1CCCCC/C=C\C2C[C@@]2(C(=O)O)NC(=O)[C@@H]2C[C@@H](Oc3ccncc3)CN2C1=O)OC1CCCC1 (some centres unmarked)	binding	–	competition with immobilised ligand	1 µM	remaining binding	92%
CNC(=O)c1cc(Oc2ccc(NC(=O)Nc3ccc(Cl)c(C(F)(F)F)c3)cc2)ccn1	cell-free assay	–	competition with immobilised ligand	0.1 µM	remaining binding	100%
CCN(CC)CCNC(=O)c1c(C)[nH]c(/C=C2\C(=O)Nc3ccc(F)cc32)c1C	cell-free assay	–	–	0.5 µM	remaining signal	81.6%
CS(=O)(=O)N1CCCC(NC(=O)[C@H](CCC2CCCCC2)NC(=O)c2ccc(CNc3ncnc4c3nnn4-c3ccccc3)cc2)C1 (some centres unmarked)	cell-free assay	–	competition with immobilised ligand	0.1 µM	remaining binding	99%
CC(C)(O)[C@H]1CC[C@H](Nc2ccc3ncc(-c4cccc(C(F)(F)F)c4)n3n2)CC1	enzyme activity	inhibitor	–	1 µM	remaining activity	105%
COc1ccc(COc2ccc(Cc3cnc(N)nc3N)cc2OC)cc1	cell-free assay	–	–	0.5 µM	remaining signal	89.4%
Nc1ncnc2occ(-c3ccc(NC(=O)Nc4cc(C(F)(F)F)ccc4F)cc3)c12	cell-free assay	inhibitor	–	20 µM	remaining signal	4.3%
COc1cc(/C=C/C(=O)CC(=O)/C=C/c2ccc(O)c(OC)c2)ccc1O	enzyme activity	inhibitor	–	1 µM	activity vs control	90%
CC(C)(C)c1nc2c(s1)c1nc(N)ncc1c1ccc(NS(=O)(=O)c3c(F)cccc3F)c(F)c12	enzyme activity	inhibitor	radiometric	1 µM	remaining activity	82%
CCN(CC)c1ccc(C2=NNC(=O)CC2C)cc1[N+](=O)[O-] (centres unmarked)	enzyme activity	inhibitor	–	10 µM	remaining activity	116%
Oc1cccc(-c2nc(N3CCOCC3)c3oc4ncccc4c3n2)c1	enzyme activity	inhibitor	–	10 µM	remaining activity	107%
CC(=O)C1=C(C)N(c2cccc(C(F)(F)F)c2)C(=O)N[C@@H]1c1ccc(C#N)nc1	cell-free assay	–	competition with immobilised ligand	1 µM	remaining binding	93.4%
O=Nc1c(-c2c(O)[nH]c3ccccc23)[nH]c2ccccc12	cell-free assay	–	–	0.5 µM	remaining signal	93%
Cc1cnc(NC2CCOCC2)nc1-n1cnc(C(=O)NC(CN)c2cc(F)cc(Cl)c2)c1 (centres unmarked)	enzyme activity	inhibitor	radiometric	1 µM	remaining activity	84%
Cn1c(=O)n(-c2ccc(C(C)(C)C#N)cc2)c2c3cc(-c4cnc5ccccc5c4)ccc3ncc21	enzyme activity	inhibitor	–	10 µM	remaining activity	98%
C[S+]([O-])c1ccc(-c2nc(-c3ccncc3)c(-c3ccc(F)cc3)[nH]2)cc1 (centres unmarked)	cell-free assay	–	–	0.5 µM	remaining signal	96.3%
CCCCN(CCCC)C(=O)CN1C[C@H](c2cc(OC)c3c(c2)OCO3)[C@@H](C(=O)O)[C@@H]1CC(C)(C)CCC	cell-free assay	–	competition with immobilised ligand	1 µM	remaining binding	100%
COc1cc(Nc2cnc(C#N)c(O[C@H](C)CN(C)C)n2)ncc1-c1cnn(C)c1	enzyme activity	inhibitor	radiometric	1 µM	remaining activity	76%
Cc1ccc(NC(=O)c2ccc(C)c(C(F)(F)F)c2)cc1C#Cc1nn(C2CCC(O)CC2)c2ncnc(N)c12 (centres unmarked)	cell-free assay	–	–	10 µM	remaining signal	113%
COc1cccc(CNC(=O)c2nc3scc(COCc4ccc(C(=O)O)cc4)c3c(=O)[nH]2)c1	cell-free assay	–	competition with immobilised ligand	1 µM	remaining binding	87.8%
COc1cc(Cl)c(C(=O)N[C@@H](CN[C@H]2CC[C@@H](N)CC2)Cc2ccc(C#N)cc2)cc1-c1ccc(CN[C@H](C)c2ccc(C)cc2)o1	enzyme activity	inhibitor	–	1 µM	remaining activity	73%
Cc1nc(N2CC[C@@H](O)C2)ncc1-c1cc(C(F)(F)F)cc2[nH]ncc12	binding	–	competition with immobilised ligand	1 µM	remaining binding	100%
C#Cc1cccc(Nc2ncnc3cc(OCCOC)c(OCCOC)cc23)c1	cell-free assay	–	–	0.5 µM	remaining signal	83.8%
